These results are taken from article PMC10963326 (Heliyon, 2024).

In assay [1] the target is human thrombin (Homo sapiens, UniProt P00734). Description: Direct inhibition of human thrombin, chromogenic substrate. The assay is classed as biochemical. Particulars: highest concentration tested of 600 μM, data not shown. The method, boiled down:
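Thrombin 6 nM final in 20 mM Tris-HCl pH 7.4, 100 mM NaCl, 2.5 mM CaCl2, 0.1% PEG8000, with or without 0.02% Tween80, at 25 or 37 °C. Test compound (DMSO vehicle) added, then either 10 min preincubation or none. Spectrozyme TH at 50 μM final; initial A405 rate. Residual activity was the ratio to the no-compound rate, fitted to a logistic equation for IC50, HS and ΔY.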

Assay [2] addresses thrombin exosite 1. As to conditions: binding to exosite 1 ref 21; cited from earlier work.

Take `CCCCCCCCCCCCOS(=O)(=O)[O-].[Na+]` [sodium dodecyl sulfate]: the inhibition of thrombin result in assay [1] is reported as “did not inhibit”.
For the compound [5 F]-Hir-(54–65)-(SO3^−) [HirP], the Kd in assay [2] was 28 nM.

For orientation: Kd means the equilibrium constant for the complex coming apart.
